Published values of several laboratories.
Compare with care: the assays were run in different laboratories.

| SMILES | species | matrix | route | dose | notes | measurement | result |
| --- | --- | --- | --- | --- | --- | --- | --- |
| CC(C)[C@@H](CS(=O)(=O)C(C)C)N1C(=O)[C@@](C)(CC(=O)O)C[C@H](c2cccc(Cl)c2)[C@H]1c1ccc(Cl)cc1 | FVB mouse | brain | oral | 20 mg/kg |  | unbound tissue/plasma ratio | 0.005 |
| CC(=O)N(C)[C@H]1CCN(C(=O)c2cnc3c(c2)C[C@](C)(c2ccc(F)cc2)N3)C1 | male human | plasma | oral | 15 mg | multiple doses, once daily, steady state | AUC(0-t) | 1.97 µM·h |
| COc1ccc(-c2c(Nc3ccccn3)[nH]c3c(C4=CCCCC4)c(-c4ccccc4)nn3c2=O)cc1 | human | plasma | oral | 400 mg once daily | multiple doses, steady state, patients | AUC(0-t) | 57300 ng·h/mL |
| NCc1cc2c(cc1F)C(=O)N(C1CCC(=O)NC1=O)C2 (centres unmarked) | male cynomolgus monkey | plasma | oral | 0.3 mg/kg |  | Tmax | 2 h |
| O=C(COc1ccc(Cl)cc1)NC12CC(c3nnc([C@H]4C[C@@H](OC(F)(F)F)C4)o3)(C1)C2 | human | plasma | oral | 200 mg | multiple doses, once daily, steady state, healthy volunteers | AUC | 242 µM·h |
| COc1ccc(F)cc1C(=O)NCc1ccc(-c2nn([C@@H](C)C(F)(F)F)c(N)c2C(N)=O)cc1 | human | plasma | oral | 200 mg | single dose | AUC(0-inf) | 80800 ng·h/mL |
| CC(C)n1c(C2CCNCC2)nc2c([N+](=O)[O-])c(Br)c(Br)cc21 | human | plasma | oral | 125 mg | patients | AUC(0-t) | 1760 ng·h/mL |
| COc1ccc2c(c1)CN(C(=O)CCN1CCC(Cc3ccccc3)CC1)CC[S@@+]2[O-] | male human | plasma | intravenous | 0.6 mg/kg | healthy volunteers | AUC(0-t) | 3180 ng·h/mL |
